# Screens (PubChem)
# TRPC4 act – opens the mouse TRPC4 cation channel; HEK293 TRPC4beta/mu-opioid, Fluo4 calcium fluorescence; hits give high values; 310,000 tested, 0.49% active; B-score at 10 µM; Q9QUQ5; AID 2237;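 active = B-score above 5 SD of library B-scores, and initial fluorescence ratio not above library mean plus 5 SD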;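 also: positive B-score marks a calcium rise read as TRPC4 activation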
#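 Material: HEK293 stable line with TRPC4beta plus mu-opioid receptor; technique: Fluo4 calcium-sensitive dye fluorescence, kinetic, 1 Hz baseline; timing: Fluo4 dye loading 45 min at room temperature, 110 s recording; controls: assay buffer as low control, maximal DAMGO as high control; read-out: integrated baseline-normalised fluorescence ratio, converted to per-well B score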
# TRPC4 inh – inhibitors of mouse TRPC4 channel; Q9QUQ5; HEK293 TRPC4beta/mu-opioid, DAMGO-evoked Fluo4 calcium flux; hits give low values; B-score at 10 µM; 300,000 tested, 0.39% active;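 active = B-score over 3 SD under the library average, no early fluorescence shift, positive overall ratio signal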
#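 Assay system – HEK293 line stably carrying TRPC4beta and mu-opioid receptor · Doses – single dose · Detection – Fluo4 calcium-dye fluorescence, kinetic read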
# TRPC6 inhibitor – mouse TRPC6 channel inhibition; Q61143; HEK293-TRPC6, membrane potential dye, ACh-evoked depolarization; hits give low values; B-score at 10 µM; 310,000 tested, 1.1% active;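 active = B-score under library mean minus 3 SD, initial fluorescence not abnormally high, positive integrated signal ratio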;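 also: B-score derived from integrated fluorescence ratio over the kinetic read; more negative B-score means stronger inhibition of depolarization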
# TRPC6 activator – activators of mouse TRPC6 channel | B-score at 10 µM | 310,000 tested, 0.13% active | HEK293-TRPC6 membrane potential dye fluorescence; hits give high values | Q61143;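 active = B-score of the integrated fluorescence ratio above library mean plus 3 SD, and starting fluorescence ratio within library mean plus 5 SD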;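 also: higher score means more depolarization so channel activation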
# TRPC4 potent – allosterically enhances the mouse TRPC4 cation channel; HEK293 TRPC4beta/mu-opioid, DAMGO EC20, Fluo-4 Ca2+ flux; hits give high values; Q9QUQ5; B-score at 10 µM; 310,000 tested, 0.42% active;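 active = B-score of calcium response area above 5 SD of library B-scores, with initial fluorescence ratio within 5 SD of library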;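 also: B-score of integrated fluorescence ratio over time as area under calcium response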
# Starred values were filed as active, the others as inactive; i = inactive. A selection: hits, their analogues and other compounds. The true share with any hit is near 2.3%.
SMILES,TRPC4 act,TRPC4 inh,TRPC6 inhibitor,TRPC6 activator,TRPC4 potent
CC[C@@H]1C=CC=CC[C@H](C)[C@@H](O)[C@@H](C)C(=O)[C@H](C)[C@@H](O)[C@H](C)C(=O)[C@H](C)[C@@H](O)[C@H](C)C=CC(=O)O[C@H]2[C@@H](C)[C@@H](CC1)O[C@@]1(CC[C@@H](C)[C@@H](C[C@H](C)O)O1)[C@@H]2C,i,i,i,i,i
O=[N+]([O-])c1ccc(N2CCNCC2)cc1NCC1CCCO1 (stereo not given),i,i,i,i,i
c1ccc(-c2cc(-c3ccccc3)[n+](-c3ccccc3)c(-c3ccccc3)c2)cc1,i,i,i,i,18*
C=C(C)[C@@]12OC3(c4ccccc4)O[C@@H]1C1[C@@H]4O[C@]4(CO)[C@@H](O)[C@]4(O)C(=O)C(C)=C[C@H]4[C@@]1(O3)[C@H](C)[C@H]2OC(=O)/C=C/C=C/c1ccccc1 (stereo not given in full),i,-6*,i,i,i
COc1cc(CN=Cc2c(O)n(C(C)(C)C)c(=O)[nH]c2=O)cc(OC)c1,i,i,i,i,i
COc1ccc(C2(C#N)CCN(C)CC2)cc1,i,i,i,i,i
COc1cc2c3cc1Oc1cc(ccc1O)C[C@@H]1c4c(cc(OC)c(O)c4Oc4ccc(cc4)C[C@H]3N(C)CC2)CCN1C,117*,i,i,i,i
Cc1cc(-c2ccccc2)cc(C)[n+]1Cc1ccccc1,106*,i,i,i,i
COCCNC(=O)c1ccc(N2CC3CC(C2)c2cccc(=O)n2C3)c([N+](=O)[O-])c1 (stereo not given),i,i,i,i,i
Cc1ccc(CN2CCCC(C(=O)c3cccc(C(F)(F)F)c3)C2)o1 (stereo not given),i,i,i,i,i
CN(C)C1(CNC(=O)c2ccc(Cl)c(S(=O)(=O)NCc3ccco3)c2)CCCCC1,73*,i,i,i,i
COc1ccc(CNC(=O)/C=C/c2ccc3[nH]cc(CCN(C)C)c3c2)cc1,45*,i,i,i,i
Clc1ccc(C[n+]2c(-c3ccccc3)cc(-c3ccccc3)cc2-c2ccccc2)cc1,i,i,-5.2*,i,i
COc1ccc(O)c(CN2CCCC(C(=O)c3sccc3C)C2)c1 (stereo not given),i,-7*,i,i,i
C=CCN1CC[C@]23c4c5ccc(O)c4O[C@H]2/C(=N/NC(=O)c2ccccc2)CC[C@@]3(O)[C@H]1C5,49*,i,i,i,i
CCc1n[nH]c(CCN)n1,155*,i,i,i,i
CN(C)C=C1C(=O)N(C2CCCCC2)C(=O)N(C2CCCCC2)C1=O,95*,i,i,i,i
COc1ccc(CC2(CCc3ccncc3)C(=O)NC(=O)NC2=O)c(OC)c1,i,i,i,i,i
Cc1nn(Cc2ccc(Cl)cc2Cl)c(Cl)c1C(=O)O,i,i,i,i,i
Cc1ccc(-c2cc(-c3ccc(C)cc3)[n+](C)o2)cc1,i,i,i,i,i
C=CCn1c(O)c(C(CC)=NCCc2c[nH]c3ccccc23)c(=O)[nH]c1=O,i,i,i,i,i
Cc1ccc(C)c(-n2c(C)nc3ccccc3c2=O)c1,i,i,i,i,i
Clc1ccc2c(c1)C(c1ccccc1Cl)=NCc1nnc(N3CCN(CCSc4ccccc4)CC3)n1-2,i,i,i,i,i
CCOC(=O)c1cccc(-[n+]2c(-c3ccccc3)cc(-c3ccccc3)cc2-c2ccccc2)c1,i,i,i,i,i
CC1CCSP(=O)(Oc2ccccc2)O1 (stereo not given),i,i,i,i,i
SMILES,TRPC4 act,TRPC4 inh,TRPC6 inhibitor,TRPC6 activator,TRPC4 potent
COc1ccc(CNCCc2ccc(Cl)cc2)c(OC)c1OC,62*,i,i,i,i
COc1ccc(C[C@@H]2c3cc(O)c(OC)cc3CCN2C)cc1O,i,i,i,i,17*
C[C@@]12N[C@@H](Cc3ccccc31)c1ccccc12,i,i,i,i,i
Clc1ccc(OCC#CCN2CCCC2)cc1,i,i,i,i,24*
COc1ccc2nc(/N=C/c3c(O)n(-c4cccc(Cl)c4)c(=O)[nH]c3=O)sc2c1,i,i,i,i,i
O=[N+]([O-])c1cc2c(cc1CNCCc1ccc3c(c1)OCO3)OCO2,90*,-8*,i,i,i
Cc1cc(Cl)nc(N)n1,i,i,i,i,i
O=C(Nc1ccccc1F)OC1CN2CCC1CC2 (stereo not given),i,i,i,i,i
COc1ccc(CCC(=O)NCCc2cnc[nH]2)cc1,i,i,i,i,i
CCc1ccc(CN2CCCC(C(=O)c3sccc3C)C2)o1 (stereo not given),i,-8*,i,i,i
COc1ccc2c(CCN)c[nH]c2c1,81*,i,i,i,i
CN(C)C(CNC(=O)Cc1c(Cl)cccc1Cl)c1ccccc1 (stereo not given),219*,i,i,i,i
CC(C)Oc1cc(-n2c(=S)[nH]c3ccccc3c2=O)c(Cl)cc1Cl,i,i,i,i,12*
CC/C(=N\Nc1ccccc1)c1c(O)n(C)c(=O)n(C)c1=O,i,-6*,i,i,13*
CC12CCC3C(CC=C4CC(O)CCC43C)C1C/C(=C\c1ccccc1F)C2=O (stereo not given),i,i,i,i,i
COC(=O)C1=C(c2ccc(S(C)(=O)=O)cc2)C[C@@H]2CC[C@H]1N2C(=O)N1CCC(C)CC1,i,i,i,i,i
CC1CCCC(C)N1/N=C/c1c[nH]c2ccc(Br)cc12 (stereo not given),i,i,i,i,34*
Brc1ccc(CN2CCNCC2)s1,i,i,i,i,14*
CC/C(=C\C=C\[C@@H]1C=C[C@@H]2CCC[C@H]2[C@@H]1C(=O)c1ccc[nH]1)[C@@H]1O[C@@H]([C@@H](C)C(=O)O)CC[C@@H]1C,67*,i,i,i,i
CCOc1c(Cl)cc(CNC(C)C(O)c2ccccc2)cc1OC (stereo not given),i,-6*,i,i,i
CCc1cc2c(N3CCN(C)CC3)ncnc2s1,i,i,i,i,i
COc1cccc(CN2CCNCC2)c1OC,i,i,i,i,i
O=C(c1ccc2c(c1)OCO2)C1CCCN(CC2CCCCC2)C1 (stereo not given),i,i,i,i,i
C[C@@H](N)Cc1cnc[nH]1,197*,i,i,i,i
CCCc1nc2ccccc2c(=O)n1-c1ccc(OC)cc1,i,i,i,i,i
COc1ccc(CCNCc2ccc(SC)cc2)cc1,101*,i,i,i,i
